Screening data (PubChem)
KCNK9 inh: KCNK9 potassium channel inhibitors, primary screen, HEK293 cells, thallium flux; Potassium channel subfamily K member 9 (Homo sapiens), Q9NPC2; FluxOR thallium flux fluorescence; active compounds read low; 310,000 tested, 1.2% active; B-score at 10 µM; AID 488922, 2010;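 active means ratio B-score over 3 SD below the library mean, with starting fluorescence within 5 SD of its mean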;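 further: negative B-score means less thallium flux so channel inhibition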
Target sequence (Q9NPC2 whole entry, looked up): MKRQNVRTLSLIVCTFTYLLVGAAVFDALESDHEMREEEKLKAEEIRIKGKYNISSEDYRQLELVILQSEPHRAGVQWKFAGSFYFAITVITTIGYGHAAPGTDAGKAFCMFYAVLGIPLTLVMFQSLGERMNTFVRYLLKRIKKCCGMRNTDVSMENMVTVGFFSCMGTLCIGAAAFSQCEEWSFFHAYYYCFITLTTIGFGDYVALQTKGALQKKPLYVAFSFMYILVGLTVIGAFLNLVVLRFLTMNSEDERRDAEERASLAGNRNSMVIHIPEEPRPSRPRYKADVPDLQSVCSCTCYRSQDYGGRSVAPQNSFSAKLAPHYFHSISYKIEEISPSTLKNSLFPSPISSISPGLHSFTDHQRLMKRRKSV
KCNQ1 pot: potentiators or activators of KCNQ1 channel, primary screen, cell-based, thallium flux, high-throughput | AID 2648, 2010 | CHO-K1 KCNQ1, thallium flux FluxOR fluorescence; active compounds read high | 310,000 tested, 0.35% active | Potassium voltage-gated channel subfamily KQT member 1 (Homo sapiens), P51787 | B-score at 10 µM;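 active means fluorescence ratio B-score, a plate-corrected score, at least three library SD, with initial intensity B-score within 5 SD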
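assay system = KCNQ1-transfected CHO-K1 cells | medium = assay buffer with matched DMSO | probe or stimulus = depolarizing K+/Tl+ stimulus, K2SO4 and Tl2SO4 each 12.5 mM in 5x stock | dosing = single dose | incubation = dye 90 min, compound 20 min, room temperature | detection = kinetic FluxOR fluorescence, 10 s baseline plus 110 s post-stimulus | evaluation = ratio B score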
KCNK3 inh: human KCNK3 channel inhibitors, primary screen, CHO cells, FluxOR thallium flux, B-score; Potassium channel subfamily K member 3 (Homo sapiens), O14649; FluxOR fluorescence; active compounds read low; B-score at 10 µM; 340,000 tested, 0.84% active; AID 602410, 2012;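 active means B-score under library mean minus 4 SD, starting fluorescence ratio at most library mean plus 5 SD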;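 further: more negative B-score means stronger inhibition of thallium flux through KCNK3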
KCNQ1 block: inhibitors of human KCNQ1 channel, primary screen, cell-based, thallium flux, high-throughput | Potassium voltage-gated channel subfamily KQT member 1 (Homo sapiens), P51787 | CHO-K1 KCNQ1, FluxOR thallium flux fluorescence; active compounds read high | B-score at 10 µM | 310,000 tested, 1.3% active | AID 2642, 2010;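 active means compounds whose thallium flux B-score, printed positive for inhibition, exceeds three library SD while starting fluorescence stays within three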;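 further: channel opened by potassium depolarization with thallium stimulus after 20 min compound exposure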
hERG protect: hERG rescue from dofetilide block, primary screen, cell-based, CHO-hERG, FluxOR thallium flux, dofetilide IC70. Voltage-gated inwardly rectifying potassium channel KCNH2 (Homo sapiens), Q12809. dofetilide IC70 present. activation (rescue from dofetilide block), less the hit threshold, % at 10 µM. 310,000 tested, 0.51% active. AID 1511, 2009;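 active means activation above the mean of controls blocked by dofetilide plus 5 SD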;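 further: thallium influx through hERG after potassium depolarization seen as dye fluorescence rise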
Kir21 inh: inhibitors of mouse Kir2.1 inward-rectifier potassium channel. B-score at 10 µM. HEK293-Kir2.1, FluxOR thallium flux fluorescence; active compounds read low. 310,000 tested, 0.85% active. Inward rectifier potassium channel 2 (Mus musculus), P35561;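 active means fluorescence ratio B-score at or below minus 3 SD of library scores, with starting-brightness B-score within 2 SD, cut at about -4.2 in these data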;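 further: channel flux triggered by added potassium and thallium sulfate stimulus; B-score of peak minus minimum fluorescence over baseline after thallium stimulus; more negative B-score means stronger Kir2.1 block with less thallium influx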
Target sequence (P35561 whole entry, looked up): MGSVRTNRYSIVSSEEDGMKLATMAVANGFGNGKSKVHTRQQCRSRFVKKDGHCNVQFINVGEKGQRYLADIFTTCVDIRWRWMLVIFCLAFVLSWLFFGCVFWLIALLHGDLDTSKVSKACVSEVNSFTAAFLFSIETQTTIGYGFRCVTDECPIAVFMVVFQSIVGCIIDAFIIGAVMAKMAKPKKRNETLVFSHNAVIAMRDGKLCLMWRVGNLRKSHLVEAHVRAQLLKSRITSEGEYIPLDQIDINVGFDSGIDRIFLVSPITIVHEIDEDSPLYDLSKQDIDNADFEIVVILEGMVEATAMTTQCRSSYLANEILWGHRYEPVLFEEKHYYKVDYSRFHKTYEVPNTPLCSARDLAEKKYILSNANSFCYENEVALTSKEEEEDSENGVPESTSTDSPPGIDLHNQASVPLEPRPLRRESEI
KCNK9 block conf: KCNK9 potassium channel inhibitors, confirmation, HEK293 cells, thallium flux, duplicate; FluxOR thallium flux fluorescence; 4,900 tested, 43% active; inhibition, % at 10 µM; shares compounds with KCNK9 inh;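 active means thallium signal inhibited by more than 5 SD of the compound-free buffer control wells, on both duplicate plates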
Kir2-1 spec: mouse Kir2.1 channel inhibition, confirmation, selectivity assay for KCNK9 modulator project, cell-based, HEK293, thallium flux; shares compounds with KCNK9 inh; Kir2.1 cells, FluxOR thallium flux fluorescence; inhibition, % at 10 µM; 4,900 tested, 4% active; AID 492993, 2010;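 active means thallium signal drop more than 5 SD beyond the mean of the no-compound control wells, seen in both duplicate plates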;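 further: signal is fluorescence rise after thallium addition divided by baseline fluorescence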
HEK293 Tl ctr: thallium flux in non-induced HEK293 cells, confirmation, counter-screen for KCNK9 inhibitor project, cell-based, second counter screen, non-induced KCNK9-HEK293. FluxOR thallium flux. shares compounds with KCNK9 inh. inhibition, % at 10 µM. 4,900 tested, 40% active;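 active means thallium signal drop beyond 5 SD of the untreated control mean, on both duplicate plates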
Each line names hits and unclear results; the compound was inactive in the other large screens (follow-up assays come after a bar, where shown). Only some compounds are listed: those with a hit (about 3.8% of all), similar ones and a draw of the others.

COc1ccc(CCNC(=O)c2cc(-c3ccccc3)c(N3CCOCC3)s2)c(OC)c1OC	none | KCNK9 block conf inactive | Kir2-1 spec inactive | HEK293 Tl ctr inactive
CNc1oc(-c2ccccc2F)nc1S(=O)(=O)c1ccc(C)cc1	none
C=CCOc1cccc(C(=O)N2CCCC(Nc3ccc4c(c3)OCCO4)C2)c1 (stereo not given)	none | KCNK9 block conf inactive | Kir2-1 spec inactive | HEK293 Tl ctr inactive
O=C(NCC1CC1)c1ccc(Nc2nc3ccc(Br)cc3[nH]2)cc1	none
CCN(CC)CCn1c(N)cc(=O)[nH]c1=O	none
CCN(CC)S(=O)(=O)c1ccc(N2CCCC2)c(NC(=O)c2ccc(N3CCCC3=O)cc2)c1	none
CN(C)c1ccc(/C=C(\Cl)c2nc3ccccc3s2)cc1	none (no result: KCNK9 inh, KCNQ1 pot, KCNQ1 block, hERG protect, Kir21 inh)
COc1cccc(-c2csc(NC3OC(=O)c4c3ccc(OC)c4OC)n2)c1 (stereo not given)	none
O=C1NC(=O)/C(=C\c2ccccc2OCc2ccccc2)S1	none
CCN1/C(=C/C=C/c2sc3ccccc3[n+]2CC)Sc2ccccc21	KCNK9 inh -24.1, KCNK3 inh -13.2 | KCNK9 block conf inactive | Kir2-1 spec inactive | HEK293 Tl ctr inactive
CC(C)C1Cc2c(sc(NC(=S)NC(=O)c3ccccc3)c2C#N)CO1 (stereo not given)	none
CCCCCCCC(=O)NNC(=O)c1c(O)c2ccccc2n(CCC)c1=O	none | KCNK9 block conf inactive | Kir2-1 spec inactive | HEK293 Tl ctr inactive
COC(=O)c1ccc(C(=O)N2CCCC(N3CCN(c4ccccc4)CC3)C2)nc1 (stereo not given)	none
CCCCC(=O)Nc1ccccc1C(=O)OCC(=O)c1ccc2c(c1)OCCO2	KCNK9 inh -19 | KCNK9 block conf 78% | Kir2-1 spec inactive | HEK293 Tl ctr 43%
CSCC[C@H](NC(=O)N1C[C@H]2C[C@@H](C1)c1cccc(=O)n1C2)C(=O)Nc1ccc(NC(C)=O)cc1	none
CCCCCCCCCC[N+](C)(C)CC/C=C1/c2ccccc2Sc2ccc(Cl)cc21	KCNK9 inh -12.5 | KCNK9 block conf 58.5% | Kir2-1 spec 50.0% | HEK293 Tl ctr inactive
CSc1ccc(CN(C)C(=O)c2cccc(S(=O)(=O)N3CCN(Cc4ccccc4)CC3)c2)cc1	KCNQ1 block 9 | KCNK9 block conf inactive | Kir2-1 spec inactive | HEK293 Tl ctr inactive
Cc1cc(O)c(C(C)C)cc1NC(=O)Nc1cccc2ccccc12	none
CC1CN(C(=O)c2ccc(NS(=O)(=O)c3ccc(F)c(F)c3)cc2)CC(C)O1 (stereo not given)	none
CCCn1c(NC(=O)c2ccc(Cl)c(S(=O)(=O)N3CCCC3)c2)nc2ccccc21	KCNK9 inh -8.9 | KCNK9 block conf 40% | Kir2-1 spec inactive | HEK293 Tl ctr inactive
CCc1nc2c(s1)CCc1onc(-c3ccc(Cl)cc3)c1-2	KCNK9 inh -12.9 | KCNK9 block conf 69.5% | Kir2-1 spec inactive | HEK293 Tl ctr 37.5%
CNC(=O)CS(=O)CC(=O)Nc1cc(OCCOC)c(Cl)cc1Cl (stereo not given)	none
Fc1ccc2c(c1)Sc1ccc(Cl)cc1CC2N1CCN(CCC2OCCO2)CC1 (stereo not given)	none | KCNK9 block conf inactive | Kir2-1 spec inactive | HEK293 Tl ctr inactive
CC1CCN(C(=O)COC(=O)c2ccc(F)c(S(=O)(=O)N3CCOCC3)c2)CC1	none | KCNK9 block conf inactive | Kir2-1 spec inactive | HEK293 Tl ctr inactive
CN(C)c1ccc2nc3ccc(=[N+](C)C)cc-3sc2c1	none
Cc1ccc(NC(=O)CN2CCCN(S(=O)(=O)c3ccc(Br)s3)CC2)cc1	none
O=C(O)c1cnc(-c2ccccc2)nc1Sc1ccc(Cl)cc1Cl	none | KCNK9 block conf inactive | Kir2-1 spec inactive | HEK293 Tl ctr inactive
O=C(CN1CCCCC1)Nc1c2c(nc3ccccc13)N(c1ccccc1)CC2	none
CCOC(=O)C1CCCN(C(=O)c2cc(Cl)ccc2Cl)C1 (stereo not given)	none
Cc1ccccc1NC(=O)c1cc2c(C)nc3ccccc3c2o1	none
Cc1ccc(C(=O)Nc2ccc(Cc3ccncc3)cc2)cc1[N+](=O)[O-]	none | KCNK9 block conf inactive | Kir2-1 spec inactive | HEK293 Tl ctr inactive
COc1ccc2c(c1)c(CC(=O)Nc1cccc(S(N)(=O)=O)c1)c(C)n2C(=O)c1ccc(Cl)cc1	none
CCCNC(=O)[C@H](Cc1c[nH]c2ccccc12)NC(=O)c1ccccc1Cl	none
COC(=O)c1cc(CN2CCN(c3ccccc3C)CC2)ccc1O	none | KCNK9 block conf inactive | Kir2-1 spec inactive | HEK293 Tl ctr inactive
Fc1ccccc1C1CCN(Cc2nc(COc3ccccc3)no2)C1 (stereo not given)	none | KCNK9 block conf inactive | Kir2-1 spec inactive | HEK293 Tl ctr inactive
CCOC(=O)CC(NC(=O)c1cccc2c1C(=O)N(Cc1cccnc1)C2)c1ccc(OC(C)C)cc1 (stereo not given)	none | KCNK9 block conf inactive | Kir2-1 spec inactive | HEK293 Tl ctr inactive
CCOc1ccc(C2/C(=C(/O)c3ccc4c(c3)CC(C)O4)C(=O)C(=O)N2CCCn2ccnc2)cc1OCC (stereo not given)	none
O=C(CSC1=NCCN1)Nc1cccc(C(F)(F)F)c1	KCNK9 inh -9.9 | KCNK9 block conf 32% | Kir2-1 spec inactive | HEK293 Tl ctr 24%
CCOc1ccc(OCCC(=O)OC(C)C(=O)Nc2ccc(Cl)cn2)cc1 (stereo not given)	none (no result: KCNK9 inh, KCNQ1 pot, KCNQ1 block, hERG protect, Kir21 inh)
COc1ccc(OC)c(NC(=O)c2ccc3c(c2)OCO3)c1	none
O=C(NCCN1CCOCC1)c1ccc(Cl)cc1O	none
COCc1cc(=O)[nH]c2cc(NC(=O)c3cccc(OC)c3)c(C)cc12	none
CC(C)Oc1cccc(C(=O)C2CCCN(Cc3cnc(N4CCCC4)s3)C2)c1 (stereo not given)	none | KCNK9 block conf inactive | Kir2-1 spec inactive | HEK293 Tl ctr inactive
CCN(CC)S(=O)(=O)c1cccc(NC(=O)CCSc2ccc(Cl)cc2)c1	none | KCNK9 block conf inactive | Kir2-1 spec inactive | HEK293 Tl ctr inactive
